Compound activity deposited in PubChem by several laboratories.
In the library only some 2.8% were active in any assay of this set; here they are far more common.
PGE2 EP2 inh = blocks the human prostaglandin E2 receptor EP2; inhibition, % at 25 µM; C6 glioma cells expressing human EP2, cAMP TR-FRET; cells stimulated with saturating PGE2; hit rate 0.52% among 260,000; AID 1422;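 active means percent inhibition above 40 after rounding to a whole number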;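 further: rat C6 glioma host cells with rolipram phosphodiesterase inhibitor present; the protocol text gives 20 µM as final concentration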
Target sequence (P43116 whole entry, looked up): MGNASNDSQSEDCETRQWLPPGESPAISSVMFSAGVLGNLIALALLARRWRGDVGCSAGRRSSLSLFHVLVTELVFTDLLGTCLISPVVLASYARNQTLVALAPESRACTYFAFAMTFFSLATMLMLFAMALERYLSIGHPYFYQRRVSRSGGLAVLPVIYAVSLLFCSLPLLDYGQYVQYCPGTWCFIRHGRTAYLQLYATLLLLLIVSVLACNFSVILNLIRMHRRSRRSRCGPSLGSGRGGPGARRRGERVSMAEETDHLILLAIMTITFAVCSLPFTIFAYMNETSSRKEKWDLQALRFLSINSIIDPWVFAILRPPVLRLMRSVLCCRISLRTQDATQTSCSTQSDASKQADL
NPY Y1 blocker = blocks the human neuropeptide Y Y1 receptor; P25929; HEK293-CNG Y1 cells, membrane potential fluorescence; NPY at EC95, then isoproterenol; inhibition, % at 3.6 µM; hit rate 1% among 200,000; AID 1040;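 active means inhibition above the campaign mean inhibition of all tested compounds plus 3 SD, cut at about 20% in these data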;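 further: 0% = DMSO wells given NPY plus isoproterenol and 100% = isoproterenol alone without NPY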
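System: HEK293 cells with Y1 receptor plus CNG channel / Probe or stimulus: NPY 25 nM then isoproterenol 1 µM plus Ro 20-1724 25 µM / Compound: one concentration, 3.6 µM, in 0.4% DMSO / Schedule: compound incubation 1 h at room temperature, readout 45 min post-stimulation / Measured by: membrane potential fluorescence / Read-out: % inhibition of NPY effect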
NPY-Y2 antag = antagonists of human neuropeptide Y receptor Y2. P49146. NPY-Y2 expressing cells, antagonist mode. inhibition, % at 2.7 µM. hit rate 0.99% among 140,000. AID 793; in the data active means inhibition above about 17%;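 further: 0% = vehicle with agonist challenge and 100% = reference antagonist with challenge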
NPY-Y2 PAM-ag = human NPY-Y2 potentiation or agonism, primary screen; P49146; cells expressing NPY-Y2, potentiator/agonist read-out; activation, % at 3.6 µM; hit rate 0.45% among 220,000; in the data active means activation above about 27%;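 further: cells stimulated with NPY near EC25 plus isoproterenol at EC100; 0% = vehicle plus submaximal agonist and 100% = vehicle plus saturating agonist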
EP2 modulator = EP2 receptor (human) modulation. P43116. EP2-expressing cells, cAMP HTRF FRET, PGE2 co-stimulation. induction, % at 25 µM. hit rate 0.83% among 260,000;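 active means compounds whose cAMP rise, as percent of the full-agonist control response, exceeds 60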;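 further: rat C6 glioma line stably carrying human EP2 under a CMV promoter; the protocol text gives 20 µM as final concentration; 100% = response of wells given 1 µM PGE2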
NPY-Y1 PAM-ag = potentiators or agonists of human neuropeptide Y receptor Y1 | P25929 | NPY-Y1 expressing cells, potentiator/agonist activation | activation, % at 3.6 µM | hit rate 0.37% among 220,000 | AID 1304; in the data active means activation above about 33%, passing the limit was not always enough;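 further: cells stimulated with NPY at EC10 then isoproterenol at EC100; 0% = low agonist plus stimulus and 100% = saturating agonist plus stimulus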
NPY-Y1 antag ct = human NPY-Y1 antagonism in NPY-Y2 counter-screen | shares compounds with NPY-Y2 antag | cell-based NPY-Y1 antagonism counterscreen | inhibition, % at 3.6 µM | hit rate 19% among 710; in the data active means inhibition above about 20%;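 further: cells challenged with NPY then isoproterenol with cAMP sensed through a CNG channel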
NPY-Y2 ant conf = confirmation of human neuropeptide Y receptor Y2 antagonists; shares compounds with NPY-Y2 antag; HEK293 NPY-Y2 CNG channel, membrane potential fluorescence; inhibition, % at 2.8 µM; hit rate 32% among 710; AID 1257;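 active means mean inhibition of triplicate wells above the hit cutoff set in the primary screen, cut at about 17% in these data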;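 further: 0% = DMSO with NPY challenge and 100% = BIIE0246 high control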
* marks the source's active call; other numbers are inactive results; · = not tested or not shown.

SMILES	PGE2 EP2 inh	NPY Y1 blocker	NPY-Y2 antag	NPY-Y2 PAM-ag	EP2 modulator	NPY-Y1 PAM-ag	others
COc1cc(CCC(=O)NCCn2nc3c(C)cc4ccc(C)cc4n3c2=O)on1	11	·	·	·	4	·
Cc1ccc(-c2csc(NCc3ccco3)n2)cc1	20	·	·	·	-50	·
Cc1cccc(NC(=O)CSc2nc3ccccc3o2)c1	7	11	22*	-12	6	-28	NPY-Y1 antag ct=8;NPY-Y2 ant conf=8
COc1cc2c(cc1NC(=O)C(c1ccccc1)c1ccccc1)CCCC2	3	10	20*	-12	23	12	NPY-Y1 antag ct=18;NPY-Y2 ant conf=14
COc1ccc(-c2csc(N(CCCN3CCOCC3)C(=O)c3ccco3)n2)cc1	5	16	18*	-8	7	-40	NPY-Y1 antag ct=12;NPY-Y2 ant conf=13
COc1ccc(NC(=O)C2CC(c3ccc(Cl)c(Cl)c3)=NO2)cc1OC (stereo not drawn)	5	·	·	·	-73	·
Cc1nc(-c2ccccc2)sc1C(=O)CSc1ccc(F)cc1	16	19	20*	-32	0	-28	NPY-Y1 antag ct=21*;NPY-Y2 ant conf=25*
CC(=O)Nc1nnc(-c2ccco2)o1	4	0	·	-10	28	19
O=C(NC1(C(=O)NC2CCCCC2)CCCCC1)c1ccc2c(c1)OCO2	8	0	-1	1	22	23
Nc1c(-c2n[nH]c(=S)n2-c2ccc(Cl)cc2Cl)cnn1-c1ccccc1	5	·	·	-5	13	-36
CC(C)c1ccc(/C=C/C(=O)N2CCc3ccccc3C2)cc1	7	3	18*	-8	-8	-8	NPY-Y1 antag ct=29*;NPY-Y2 ant conf=25*
COc1ccc2cc(C#N)c(N3CCN(C4CCCC4)CC3)nc2c1	8	·	·	·	17	·
COCCCNc1nc(-c2ccncc2)nc2ccccc12	14	-6	-1	16	-10	2
O=C(COC(=O)c1ccc(-c2ccccc2)cc1)Nc1ccccc1-c1ccccc1	4	-4	31*	3	-11	3	NPY-Y1 antag ct=15;NPY-Y2 ant conf=19*
C[C@H]1CCC/C=C\[C@@H]2C[C@H](OC(=O)CN(C)C)C[C@H]2[C@@H](O)/C=C\C(=O)O1	46*	·	·	·	-1	·
COC(=O)C(C)N(C(=O)c1ccc(C(=O)c2ccccc2)cc1)c1c(C)cccc1C (stereo not drawn)	6	7	19*	-8	40	-13	NPY-Y1 antag ct=6;NPY-Y2 ant conf=3
Cc1ccc(-n2cc(CNCCc3cscn3)c(-c3ccc(F)cc3)n2)cc1	6	7	·	-28	-9	-22
COc1ccccc1CNC(=O)CSc1ccc(C)cc1	-2	5	28*	13	-12	-20	NPY-Y1 antag ct=0;NPY-Y2 ant conf=4
Fc1ccc(C(c2nnnn2Cc2cccs2)N2CCN(c3ccccc3)CC2)cc1 (stereo not drawn)	8	9	19*	-4	27	-60	NPY-Y1 antag ct=14;NPY-Y2 ant conf=5
CCOC(=O)c1c(NC(=O)CNCC(O)CO)sc(C)c1C (stereo not drawn)	22	8	4	12	7	-11
CC(NC(=O)C1(c2ccc(F)cc2)CCCC1)c1nc(-c2cccnc2)n[nH]1 (stereo not drawn)	6	·	·	·	-12	·
Nc1nonc1C(=O)NCCNCc1ccccc1OCc1ccc(F)cc1	-1	10	17*	-36	-9	-21	NPY-Y1 antag ct=12;NPY-Y2 ant conf=12
O=C(C1CCN(Cc2ccc(Cl)cc2)CC1)N1CCN(C(c2ccccc2)c2ccccc2)CC1	5	3	20*	-4	12	-28	NPY-Y1 antag ct=9;NPY-Y2 ant conf=32*
O=C(CN1CCC2(CC1)NC(=O)c1ccccc1O2)NC(c1ccccc1)c1ccccc1	6	·	·	·	-9	·
Oc1cccc(-c2nc3ccc4ccccc4c3c3c2CCC3)c1	13	16	30*	-36	32	-30	NPY-Y1 antag ct=10;NPY-Y2 ant conf=32*
SMILES	PGE2 EP2 inh	NPY Y1 blocker	NPY-Y2 antag	NPY-Y2 PAM-ag	EP2 modulator	NPY-Y1 PAM-ag	others
CCCC(c1nnnn1Cc1ccco1)N(Cc1cc2cc(C)cc(C)c2[nH]c1=O)C1CCCC1 (stereo not drawn)	4	·	·	·	34	·
CNCc1ccccc1Sc1ccc(OC)cc1	·	5	20*	-17	32	-34	NPY-Y1 antag ct=2;NPY-Y2 ant conf=6
CC1CCN(CCCNC(=O)c2ccc(CSCc3cccc(Cl)c3)o2)CC1	6	12	17*	-7	-10	-24	NPY-Y1 antag ct=9;NPY-Y2 ant conf=12
O=C(NC(NC(=S)Nc1cccc(C(=O)O)c1)C(Cl)(Cl)Cl)OCc1ccccc1 (stereo not drawn)	8	-3	2	-3	10	-13
Cc1ccc(C(C(=O)NC(C)(C)C)N(Cc2ccco2)C(=O)Cn2nnc(-c3cccs3)n2)cc1 (stereo not drawn)	4	20*	34*	-42	29	-132
CCOc1ccc(S(=O)(=O)Nc2nc3ccccc3nc2N2CCN(C)CC2)cc1	17	6	6	0	3	-26
O=C(Nc1nc2ccccc2s1)c1cc(-c2ccco2)nc2ccccc12	7	7	37*	-116	-1	-111	NPY-Y1 antag ct=64*;NPY-Y2 ant conf=88*
CCN(CC)C(=O)c1cc(Cl)ccc1NC(=O)c1ccco1	9	·	·	-6	-23	-9
O=C(CSc1ccc(-c2nc3ccccc3[nH]2)cn1)Nc1ccccc1C(F)(F)F	18	·	·	·	-64	·
Cc1ccc(OCc2nc(C#N)c(NCc3ccc4c(c3)OCO4)o2)cc1	14	11	22*	-21	-41	-66	NPY-Y1 antag ct=11;NPY-Y2 ant conf=9
O=C(COC(=O)C1CCCO1)Nc1cc(Cl)cc(Cl)c1 (stereo not drawn)	5	·	·	·	-9	·
O=C(Nc1ccccc1Cl)C1C2CCC3C(CCC21)C3(Cl)Cl (stereo not drawn)	8	20	18*	2	21	-33	NPY-Y1 antag ct=12;NPY-Y2 ant conf=10
CCOC(=O)C1CCN(C(=O)c2cnn3c(C(F)F)cc(-c4ccc(C)cc4)nc23)CC1	12	·	·	·	-28	·
COc1ccc(Cn2nnnc2C(c2cccs2)N2CCN(c3ccccc3)CC2)cc1 (stereo not drawn)	11	12	19*	-8	-7	-12	NPY-Y1 antag ct=13;NPY-Y2 ant conf=7
CC(=O)Nc1cc(C(=O)OCC(=O)c2cccs2)ccc1C	12	·	·	·	-2	·
OC(CN1CCC(O)(c2cccc(C(F)(F)F)c2)CC1)c1ccc(Cl)cc1 (stereo not drawn)	8	·	·	·	-88	·
Cn1c(=O)oc2cc(NCc3ccc(OCCO)cc3)ccc21	6	·	·	·	-24	·
CNCc1ccccc1Sc1cccc2ccccc12	9	7	12	8	13	-17
COc1ccc(Cc2nc(C(=O)Nc3ccccc3)cs2)cc1	·	14	18*	-12	-60	-18	NPY-Y1 antag ct=7;NPY-Y2 ant conf=9
CSc1nnc2c3cc(C)ccc3n(Cc3ccccc3)c2n1	10	5	28*	5	37	-15	NPY-Y1 antag ct=23*;NPY-Y2 ant conf=42*
CCCCNC(=O)c1onc(CSc2cc(C)ccc2C)c1C(=O)O	13	18	21*	-20	33	-24	NPY-Y1 antag ct=31*;NPY-Y2 ant conf=25*
Cc1ccc(NC(=O)Cn2cnc3sc4c(c3c2=O)CCC(C)C4)c(C)c1 (stereo not drawn)	13	·	·	·	26	·
N/C(=N\OC(=O)COc1ccccc1Cl)c1ccc(Cl)cc1	11	8	18*	-24	7	-23	NPY-Y1 antag ct=6;NPY-Y2 ant conf=10
CC1(C)CC(=O)C2=C(C1)C(c1cn(-c3ccccc3)nc1-c1ccccc1)C(C#N)=C(N)O2 (stereo not drawn)	8	-1	4	1	33	2
